Source: ChEMBL document CHEMBL1212794, “Efficacy of clarithromycin against experimentally induced pneumonia caused by clarithromycin-resistant Haemophilus influenzae in mice” (2010)
≈ marks a conversion by molar mass, not a printed value. Calls of active or inactive are those of the source. The rule behind the calls is not given here.

Legend:
Haemophilus influenzae [1] = assay: Antibacterial activity against nontypeable beta-lactamase-negative ampicillin-resistant Haemophilus influenzae 4437; type: functional
Method in brief: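 MIC by CLSI broth dilution in Haemophilus Test Medium, inoculum 10^5 CFU/ml, tested in duplicate. β-lactamase production checked by nitrocefin test.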

Haemophilus influenzae [2] = assay: Antibacterial activity against nontypeable beta-lactamase-negative ampicillin-resistant Haemophilus influenzae 4437 infected in mouse ddY assessed as decrease in viable bacterial count at 40 mg/kg, po bid for 3 days; type: functional
Method in brief: (§1)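 Male ddY SPF mice, 6 weeks old, with a tube placed into the main bronchus 7 days before intratracheal challenge under pentobarbital. Drug given in DMSO orally twice daily from 24 h post-infection for 3 days. Mice killed 12 h after the last dose. Lungs homogenized in 1.0 ml PBS, serially diluted and plated on chocolate agar overnight at 37°C, 5% CO2. Four experiments.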

Haemophilus influenzae [3] = assay: Antibacterial activity against nontypeable beta-lactamase-negative ampicillin-resistant Haemophilus influenzae 4437 infected in mouse ddY assessed as decrease in viable bacterial count at 100 mg/kg, po bid for 3 days; type: functional; method in brief: as §1
Mus musculus [4] = assay: Antiinflammatory activity against nontypeable beta-lactamase-negative ampicillin-resistant Haemophilus influenzae 4437 infected in mouse ddY assessed as decrease in total cell count in bronchoalveolar lavage fluid at 40 mg/kg, po bid for 3 days; type: functional, organism-based; design: dose 40 mg/kg; settings: Lung
Method in brief: (§2)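 Intubated ddY mice challenged intratracheally, then dosed orally twice daily from 24 h for 3 days and lavaged 12 h after the last dose (3 × 1.0 ml saline, pooled). Total cells counted with Turk stain. Differentials counted on 100 cytocentrifuged cells stained with Diff-Quick. Four experiments.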

Mus musculus [5] = assay: Antiinflammatory activity against nontypeable beta-lactamase-negative ampicillin-resistant Haemophilus influenzae 4437 infected in mouse ddY assessed as decrease in total cell count in bronchoalveolar lavage fluid at 100 mg/kg, po bid for 3 days; type: functional, organism-based; design: dose 100 mg/kg; settings: Lung; method in brief: as §2
Mus musculus [6] = assay: Antiinflammatory activity against nontypeable beta-lactamase-negative ampicillin-resistant Haemophilus influenzae 4437 infected in mouse ddY assessed as decrease in neutrophil count in bronchoalveolar lavage fluid at 40 mg/kg, po bid for 3 days; type: functional, organism-based; design: dose 40 mg/kg; settings: Lung; method in brief: as §2
Mus musculus [7] = assay: Antiinflammatory activity against nontypeable beta-lactamase-negative ampicillin-resistant Haemophilus influenzae 4437 infected in mouse ddY assessed as decrease in neutrophil count in bronchoalveolar lavage fluid at 100 mg/kg, po bid for 3 days relative to control; type: functional, organism-based; design: dose 100 mg/kg; settings: Lung; method in brief: as §2
Mus musculus [8] = assay: Antiinflammatory activity against nontypeable beta-lactamase-negative ampicillin-resistant Haemophilus influenzae 4437 infected in mouse ddY assessed as decrease in IL1-beta level in bronchoalveolar lavage fluid at 100 mg/kg, po bid for 3 days relative to control; type: functional, organism-based; design: dose 100 mg/kg; settings: Lung
Method in brief: (§3)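 Intubated ddY mice challenged intratracheally, then dosed orally twice daily from 24 h for 3 days and killed 12 h after the last dose. BAL done with 3 × 1.0 ml saline, pooled per animal. MIP-2 and IL-1β in BAL fluid measured by mouse ELISA kits. Four experiments.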

Mus musculus [9] = assay: Antiinflammatory activity against nontypeable beta-lactamase-negative ampicillin-resistant Haemophilus influenzae 4437 infected in mouse ddY assessed as decrease in MIP-2 level in bronchoalveolar lavage fluid at 40 mg/kg, po bid for 3 days relative to control; type: functional, organism-based; design: dose 40 mg/kg; settings: Lung; method in brief: as §3
Mus musculus [10] = assay: Antiinflammatory activity against nontypeable beta-lactamase-negative ampicillin-resistant Haemophilus influenzae 4437 infected in mouse ddY assessed as decrease in MIP-2 level in bronchoalveolar lavage fluid at 100 mg/kg, po bid for 3 days relative to control; type: functional, organism-based; design: dose 100 mg/kg; settings: Lung; method in brief: as §3
Mus musculus [11] = assay: Antiinflammatory activity against nontypeable beta-lactamase-negative ampicillin-resistant Haemophilus influenzae infected in mouse ddY assessed as inflammatory changes in lung at 40 mg/kg, po bid for 3 days relative to control; type: functional, organism-based; design: dose 40 mg/kg
Method in brief: (§4)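 Intubated ddY mice challenged intratracheally, then dosed orally twice daily for 3 days. Lungs fixed in 10% buffered formalin, stained with hematoxylin and eosin, and examined at ×200 for inflammatory cell infiltration of alveoli and bronchioles.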

Mus musculus [12] = assay: Antiinflammatory activity against nontypeable beta-lactamase-negative ampicillin-resistant Haemophilus influenzae infected in mouse ddY assessed as inflammatory changes in lung at 100 mg/kg, po bid for 3 days relative to control; type: functional, organism-based; design: dose 100 mg/kg; method in brief: as §4
Haemophilus influenzae [13] = assay: Antibacterial activity against macrolide-resistant Haemophilus influenzae 4437 infected in NCI-H292 cells assessed as decrease in viable bacterial count at 64 ug/ml by 3-h invasion assay; type: functional, organism-based
Method in brief: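 NCI-H292 cells in RPMI 1640 with 10% FBS, seeded at 5 × 10^5/well, then held in 0.5% FBS for 24 h at confluence. Infected with 10 µl of about 6 × 10^6 CFU/ml bacteria for 3 h at 37°C, 5% CO2. Washed, then gentamicin 200 µg/ml with drug for 2 h. Lysed in 1% Triton X-100; intracellular CFU counted on chocolate agar. Three experiments.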

Mus musculus [14] = assay: Antiinflammatory activity against nontypeable beta-lactamase-negative ampicillin-resistant Haemophilus influenzae 4437 infected in mouse ddY assessed as decrease in IL1-beta level in bronchoalveolar lavage fluid at 40 mg/kg, po bid for 3 days relative to control; type: functional, organism-based; design: dose 40 mg/kg; settings: Lung; method in brief: as §3

Compound	MIC (Haemophilus influenzae [1]) [µg/mL]	log10CFU/ml (Haemophilus influenzae [2])	log10CFU/ml (Haemophilus influenzae [3])	Activity (Mus musculus [4])	Activity (Mus musculus [5])	Activity (Mus musculus [6])	Activity (Mus musculus [7])	Activity (Mus musculus [8])	Activity (Mus musculus [9])	Activity (Mus musculus [10])	Activity (Mus musculus [11])	Activity (Mus musculus [12])	Activity (Haemophilus influenzae [13])	Activity (Mus musculus [14])
CC1(C)S[C@@H]2[C@H](NC(=O)[C@H](N)c3ccccc3)C(=O)N2[C@H]1C(=O)O [AMPICILLIN]	16 (≈ 45.8 µM)	–	–	–	–	–	–	–	–	–	–	–	–	–
CC[C@H]1OC(=O)[C@H](C)[C@@H](O[C@H]2C[C@@](C)(OC)[C@@H](O)[C@H](C)O2)[C@H](C)[C@@H](O[C@@H]2O[C@H](C)C[C@H](N(C)C)[C@H]2O)[C@](C)(OC)C[C@@H](C)C(=O)[C@H](C)[C@@H](O)[C@]1(C)O [CLARITHROMYCIN]	64 (≈ 85.6 µM)	5.8	4.6	Active	Active	Active	Active	Active	Active	Active	Active	Active	Active	Active
